20 sequences from the EternaBench riboswitch data can be followed below.

This data set has as its system MS2 coat protein. The experiment in a line: apparent Kd, MS2 coat protein; higher = weaker binding; RNA-MaP array; FMN 200 µM where present. In outline:
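Stalled E. coli RNA polymerase transcribed each design on Illumina sequencing-chip clusters. The clusters were titrated with SNAP-549-labelled MS2 coat protein, starting at 0.7 or 1.5 nM and doubling up to 3 µM, first without ligand and then with constant ligand, in 100 mM Tris-HCl pH 7.5, 80 mM KCl, 4 mM MgCl2, BSA, DTT, yeast tRNA and Tween-20. Green signal was normalised to red-channel RNA signal and to the control-cluster median Fmax. The apparent Kd is the median of filtered binding-curve fits made for each cluster.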

[1] abbreviates: designed as: OFF switch for flavin mononucleotide, no ligand.
Where [2] appears, read: ligand present: flavin mononucleotide, designed as: OFF switch for flavin mononucleotide.
The mark [3] stands for this setting: designed as: ON switch for flavin mononucleotide, no ligand.
Where [4] appears, read: ligand present: flavin mononucleotide, designed as: ON switch for flavin mononucleotide.

“GUUAUGUCAGGAUAUGCUUAUGAUGAGUGCUCAGACAUGAUGCAGAAGGGACAUGAGGAUCACCCAUGUACUGA”: the “apparent Kd” value under setting [1] worked out at 25.4 nM and the “apparent Kd” value under setting [2] stood at 63.9 nM.

Consider “CGCAAGUAUACAUGAGGAUCACCCAUGUUUGAUAGGGUUUUCAGAAGGUACAAUUAGAGAUAGAGUAAGGAUAUGAAAUUUGCG”, for which the “apparent Kd” value amounted to 125 nM under setting [3] and 24.7 nM under setting [4].

“AGUGCGUAUGUGAGGAUAUGCUGGUCCUUGGCUCGGCAGAAGGCACAUGAGGAUCACCCAUGUGGUGUCGUACG”: the “apparent Kd” value under setting [1] turned out to be 62.2 nM and the “apparent Kd” value under setting [2] was 412 nM.

For “ACCUUCAAAGGAUAUGCGACUGGACGCCUUGCCAUGUAUAGACAUGAGGAUCACCCAUGUAGAAGGUUGGAGGA”, the “apparent Kd” value came to 30.7 nM under setting [1] and 47.7 nM under setting [2].

For “UGCUAGAAAGGAUAUACAUGAGGAUCACCCAUGUAACCCUAUAUGAGAGUUCCCGUUUGUAGAAGGUUCUCGUG”, the “apparent Kd” value is, setting by setting: under setting [1], 16.9 nM; under setting [2], 26.5 nM.

Consider “GGAGCUCCCAUUAACAUGAGGAUCACCCAUGUCAAAAGACAUGAGGAUAUGGUACCUAAUUGGUACCAGAAGGCAUGGAGCUCC”, for which the “apparent Kd” value is, setting by setting: under setting [3], 1180 nM; under setting [4], 107 nM.

Turning to “GCUGCCGCUGCAGGAUAUCAGCACGUGUAGUGCUGAGAAGGGCACAUGAGGAUCACCCAUGUGAUCAAUUAAUAAGCGUGCAGC”, the “apparent Kd” value reads like this: under setting [1], 6.86 nM; under setting [2], 16.5 nM.

In the case of “GAGCGGGAAACAUGAGGAUCACCCAUGUGAUGAAUCCUCACAUAGGAUAUCCACACGAGAAGUGUGGAGAAGGAUGACCCGGUC”, the “apparent Kd” value reads like this: under setting [1], 1120 nM; under setting [2], 1700 nM.

Regarding “CGUAACUGCAUAGGAUAUUGAUACAUGAGGAUCACCCAUGUUUUUCGGAUUAGAUAUAUACUUAGCAAGAAGGAUGGAGUUACG”, the “apparent Kd” value came to 9.58 nM under setting [3] and 6.57 nM under setting [4].

As for “GGAUCGAAUGUGAGGAUAUGCUGGUCCUUGGAUCAGCAGAAGGCACAUGAGGAUCACCCAUGUCCAAGCGGUCC”, the “apparent Kd” value reads like this: under setting [1], 212 nM; under setting [2], 559 nM.

For “CUUCAACAAGGAUAUGCCAUGGAUCGACACUGUUACGCGAAACAUGAGGAUCACCCAUGUAGAAGGUGUUGAGA”, the “apparent Kd” value under setting [1] was 78.5 nM and the “apparent Kd” value under setting [2] stood at 96.2 nM.

In the case of “UUGGACGUCGUAGGAUAUGUAGGAUAUUCCUACAUGAGGAUCACCCAUGUUGGCAUGGAAGAAGGACAGAAGGACGAUGUCCAU”, the “apparent Kd” value under setting [3] was 158 nM and the “apparent Kd” value under setting [4] was determined as 4.94 nM.

As for “UUGGAGUACGUAGGAUAUGUAGGAUAUUCCUACAUGAGGAUCACCCAUGUAUGCAUGGAAGAAGGACAGAAGGACGUGCUCCAU”, the “apparent Kd” value came out at 219 nM under setting [3] and 16 nM under setting [4].

As for “AGAAAACAUGAGGAUCACCCAUGUCAGGAUAUCCUGCGGCAAUACACGCCGCGUUGUCGGAGAAGGGACAGGGA”, the “apparent Kd” value is, setting by setting: under setting [1], 39 nM; under setting [2], 102 nM.

Consider “GUGUACAGAGGAUAUACAGGAGCAUGGAAACAUGCAACCUCACAUGAGGAUCACCCAUGUAGAAGGCUGUACAC”, for which the “apparent Kd” value is 154 nM under setting [1] and 81.3 nM under setting [2].

Take “UCGGCGCGAGGAUAUACGGUUGCUUUUUAGGGUCGUGGCGUACAUGAGGAUCACCCAUGUAGAAGGCGCGCCGC”: the “apparent Kd” value by setting is: under setting [1], 16.1 nM; under setting [2], 30.2 nM.

Consider “AGCUGGUGACAGCAUCGAGCAAAACAUGAGGAUCACCCAUGUAGAAGGCUGUACGGUUACCGUACAGAGGAUAUACAAAGCUCG”, for which the “apparent Kd” value is 6.35 nM under setting [1] and 8.14 nM under setting [2].

For “UUCCUCAUAACAUGAGGAUCACCCAUGUAUUAUUUGAUAACUGAGGAUAUACUUUUAAUGUUUAUGUAGAAGGCAGAUACAGUU”, the “apparent Kd” value is, setting by setting: under setting [1], 89.4 nM; under setting [2], 138 nM.

Take “GUAGCGCUUGACAUGAGGAUCACCCAUGUUAGAUUGUUAUGUCAGGAUAUAGUCUAGAAACUAGACUAGAAGGGAUAUGCUACU”: the “apparent Kd” value is, setting by setting: under setting [3], 251 nM; under setting [4], 39.8 nM.

Regarding “AUACAUGAGGAUCACCCAUGUAAUUAAUUAACUUGUAAGAUCAAGGAUAUCAGCUCGAUUAGAGCUGAGAAGGUGAUCACAUGU”, the “apparent Kd” value came to 260 nM under setting [3] and 253 nM under setting [4].
